# Source: paper PMC4377730 (Theranostics, 2015)
# Test: [18F]FDG-PET in patients
# Type: in vivo, human
# Outline: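 Patients fasted 6 h, and blood glucose was checked just before injection to be below 150 mg/dL. They received 300-500 MBq [18F]FDG, with PET/CT started 90 min p.i. at 2 min per bed position. A low-dose CT (120 […], 20 mAs) in shallow inspiration provided attenuation correction. Emission data were corrected for randoms, dead time, scatter and attenuation. Read-outs were SUVmean/SUVmax.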
# [1] = NSCLC lesion, patient with T-cell lymphoma and NSCLC
# [2] = bone marrow (BM), patient with multiple myeloma
# [3] = hottest lesion in the 5th rib left, patient with multiple myeloma
# [4] = lymphoma lesion, patient with T-cell lymphoma and NSCLC
# [5] = nodal lesions, patient with chronic lymphocytic leukemia and suspected transformation into aggressive B-cell lymphoma
smiles,measurement,setting,value
"O=C[C@H]([18F])[C@@H](O)[C@H](O)[C@H](O)CO [[^18F]FDG, 2-[^18F]Fluoro-2-desoxyglucose]",SUVmax,[1],38.57
same,SUVmean,[1],26.36
same,SUVmax,[2],6.24
same,SUVmean,[2],3.77
same,SUVmax,[3],8.06
same,SUVmean,[3],5.23
same,SUVmax,[4],50.91
same,SUVmean,[4],29.82
same,SUVmax,[5],5.94
same,SUVmean,[5],3.66
